Key:
[1] = Cytotoxicity against human HCT116 cells assessed as reduction in cell viability measured after 48 hrs by ATPlite 1step luminescence assay; type: functional, cell-based; details: HCT-116, 48 h
[2] = Cytotoxicity against human HIF1alpha and HIF2alpha deficit HCT116 cells assessed as reduction in cell viability measured after 48 hrs by ATPlite 1step luminescence assay; type: functional, cell-based; details: HCT-116, 48 h
[3] = Cytotoxicity against oncogenic KRAS knockout human HCT116 cells expressing wild type KRAS assessed as reduction in cell viability measured after 48 hrs by ATPlite 1step luminescence assay; type: functional, cell-based; details: HCT-116, 48 h
[4] = Cytotoxicity against human HIF1alpha and HIF2alpha deficit HCT116 cells assessed as reduction of cell viability measured after 48 hrs by ATPlite 1step luminescence assay relative to parental HCT116 cells; type: functional; details: HCT-116, 48 h
[5] = Cytotoxicity against oncogenic KRAS knockout human HCT116 cells expressing wild type KRAS assessed as reduction in cell viability measured after 48 hrs by ATPlite 1step luminescence assay relative to parental HCT116 cells; type: functional; details: HCT-116, 48 h
[6] = Cytotoxicity against human HCT116 cells assessed as reduction in cell viability measured after 48 hrs by MTT assay; type: functional, cell-based; details: HCT-116, 48 h
Method in brief: (§1)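 Parental HCT116, HIF-1α/HIF-2α double-knockout and oncogenic-KRAS-knockout (wild-type KRAS) isogenic lines grown in DMEM + 10% FBS, 37 °C, 5% CO2. Seeded at 10,000 cells/well; compound added at various concentrations 24 h later.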

[7] = Cytotoxicity against human HIF1alpha and HIF2alpha deficit HCT116 cells assessed as reduction in cell viability measured after 48 hrs by MTT assay; type: functional, cell-based; details: HCT-116, 48 h; method in brief: as §1
[8] = Cytotoxicity against oncogenic KRAS knockout human HCT116 cells assessed as reduction in cell viability measured after 48 hrs by MTT assay; type: functional, cell-based; details: HCT-116, 48 h; method in brief: as §1
[9] = Cytotoxicity against human HIF1alpha and HIF2alpha deficit HCT116 cells assessed as reduction in cell viability measured after 48 hrs by MTT assay relative to parental HCT116 cells; type: functional; details: HCT-116, 48 h
Method in brief: (§2)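 Same isogenic HCT116 MTT set-up: cells in DMEM + 10% FBS at 37 °C, 5% CO2, 10,000 cells/well, dosed at graded concentrations after 24 h, MTT read 48 h post-treatment. Maximum efficacy in each knockout line expressed as percent of that in parental HCT116.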

[10] = Cytotoxicity against oncogenic KRAS knockout human HCT116 cells expressing wild type KRAS assessed as reduction in cell viability measured after 48 hrs by MTT assay relative to parental HCT116 cells; type: functional; details: HCT-116, 48 h; method in brief: as §2
[11] = system: HCT-116; assay: Selectivity ratio of IC50 for human HIF1alpha and HIF2alpha deficit HCT116 cells to IC50 for human HCT116 cells; type: functional
[12] = system: HCT-116; assay: Selectivity ratio of IC50 for oncogenic KRAS knockout human HCT116 cells to IC50 for human HCT116 cells; type: functional

Structure (SMILES): CCCCCCCC(=O)SCC/C=C/[C@@H]1CC(=O)NCc2nc(cs2)C2=N[C@@](C)(CS2)C(=O)N[C@@H](C(C)C)C(=O)O1 [LARGAZOLE]
- IC50 [1]: 6.41 nM
- IC50 [2]: 18 nM
- IC50 [3]: 3.7 nM
- Emax [4]: 70%
- Emax [5]: 67%

Structure (SMILES): CC[C@H](C)[C@@H](C(=O)N1C(=O)C=C(OC)[C@@H]1Cc1ccccc1)N(C)C(=O)[C@H](C(C)C)N(C)C(=O)[C@@H](NC(=O)[C@H](C(C)C)N(C)C)C(C)C
- IC50 [6]: 3900 nM
- IC50 [7]: 5200 nM
- IC50 [8]: 8600 nM
- Emax [9]: 67%
- Emax [10]: 100%

Structure (SMILES): CC[C@H](C)[C@@H]([C@@H](CC(=O)N1CCC[C@H]1[C@H](OC)[C@@H](C)C(=O)N[C@@H](Cc1ccccc1)c1nccs1)OC)N(C)C(=O)[C@@H](NC(=O)[C@H](C(C)C)N(C)C)C(C)C [DOLASTATIN-10]
- IC50 [1]: 0.48 nM
- IC50 [2]: 65 nM
- IC50 [3]: 24 nM
- Emax [4]: 74%
- Emax [5]: 83%
- Ratio IC50 [11]: >50
- Ratio IC50 [12]: >50
